Test results reported in ChEMBL document CHEMBL1146220, “Rational optimization of the binding affinity of CD4 targeting peptidomimetics with potential anti HIV activity” (J Med Chem, 2007).
Numbered stars: 1 amine (or outer) side, 2 acyl side, 3 side chain; on linkers, the order of the positions; unused ones are H or OH. Square brackets hold non-standard residues; d marks the D form. Peptide text beside a SMILES is read from it. * marks the point of attachment. Acetyl(2-naphthyloxy) = O=C(COc1ccc2ccccc2c1)*; Alaninol(O-CO) = C[C@@H](COC(=O)[*:2])N[*:1]; NH(1-Adamantyl) = C1C2CC3CC1CC(N*)(C2)C3; X1 = O=C(OC[C@@H]1CCCN1[*:1])[*:2]; X2 = S=C(NC1CC1)OC[C@@H]1CCCN1*; X3 = O=C(COc1cccc2cccnc12)*; NHcHex = C1CCC(N*)CC1; NHcPent = C1CCC(N*)C1; NHtBu = CC(C)(C)N*

How the values were obtained:
[1] = molecular target: T-cell surface glycoprotein CD4 (Homo sapiens, UniProt P01730); test: Binding affinity to CD4 by SPR assay
How it was run: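 Test ligands passed over the CD4 SPR surface at a series of concentrations, recording the concentration-dependent maximum response units (RU). Surface regenerated between runs with short pulses of 100 mM H3PO4. Only the lower concentrations (generally up to 50 µM) fitting a one-site binding model were used. KD was taken as the concentration at RUmax/2.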

[2] = Half life by pronase digestion assay; assay type: ADME; conditions: pronase (protease digestion)
How it was run: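 Pronase digestion was run at 37 °C. Aliquots were taken at 5, 10, 15, 20 and 30 min and quenched with 1 M acetic acid. Hydrolysis products were identified as M+H+/Na+/K+ ions, and t1/2 was derived from the disappearance time course.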

Kd [1] | half-life [2] | Molecule
13 µM | – | CC(C)[C@H](NC(=O)[C@H](CCCCN)NC(=O)COc1cccc2cccnc12)C(=O)NCC(=O)N[C@H](C(=O)N[C@@H](C)COC(=O)NC(C)(C)C)[C@@H](C)O (X3-KVGT[Alaninol(O-CO)]-NHtBu)
26 µM | – | CC(C)[C@H](NC(=O)[C@H](CCCCN)NC(=O)COc1cccc2cccnc12)C(=O)NCC(=O)N[C@H](C(=O)N1CCC[C@H]1COC(=O)NC(C)(C)C)[C@@H](C)O (X3-KVGT[X1]-NHtBu)
20 µM | – | CC(C)[C@H](NC(=O)[C@H](CCCCN)NC(=O)COc1ccc2ccccc2c1)C(=O)NCC(=O)N[C@H](C(=O)N[C@@H](C)COC(=O)NC(C)(C)C)C(C)O (single isomer, unassigned)
27 µM | – | CC(C)[C@H](NC(=O)[C@H](CCCCN)NC(=O)COc1ccc2ccccc2c1)C(=O)NCC(=O)N[C@H](C(=O)N1CCC[C@H]1COC(=S)NC1CC1)[C@@H](C)O ({Acetyl(2-naphthyloxy)}-KVGT-X2)
62 µM | – | CC(C)[C@H](NC(=O)[C@H](CCCCN)NC(=O)COc1ccc2ccccc2c1)C(=O)NCC(=O)N[C@H](C(=O)N[C@@H](C)COC(=O)NC1CCCC1)[C@@H](C)O ({Acetyl(2-naphthyloxy)}-KVGT[Alaninol(O-CO)]-NHcPent)
80 µM | – | CC(C)[C@H](NC(=O)[C@H](CCCCN)NC(=O)COc1ccc2ccccc2c1)C(=O)NCC(=O)N[C@H](C(=O)N[C@@H](C)COC(=O)NC12CC3CC(CC(C3)C1)C2)[C@@H](C)O ({Acetyl(2-naphthyloxy)}-KVGT[Alaninol(O-CO)]-{NH(1-Adamantyl)})
35 µM | 27.3 min | CC(C)[C@H](NC(=O)[C@H](CCCCN)NC(=O)COc1ccc2ccccc2c1)C(=O)NCC(=O)N[C@H](C(=O)N1CCC[C@H]1COC(=O)NC1CCCCC1)[C@@H](C)O ({Acetyl(2-naphthyloxy)}-KVGT[X1]-NHcHex)
16 µM | – | CC(C)[C@H](NC(=O)[C@H](CCCCN)NC(=O)COc1ccc2ccccc2c1)C(=O)NCC(=O)N[C@H](C(=O)N1CCC[C@H]1COC(=O)NC1CCCC1)[C@@H](C)O ({Acetyl(2-naphthyloxy)}-KVGT[X1]-NHcPent)
6 µM | – | CC(C)[C@H](NC(=O)[C@H](CCCCN)NC(=O)COc1ccc2ccccc2c1)C(=O)NCC(=O)N[C@H](C(=O)N1CCC[C@H]1COC(=O)NC(C)(C)C)[C@@H](C)O ({Acetyl(2-naphthyloxy)}-KVGT[X1]-NHtBu)
26 µM | 23 min | CCOC(=O)CNC(=O)OC[C@@H]1CCCN1C(=O)[C@@H](NC(=O)CNC(=O)[C@@H](NC(=O)[C@H](CCCCN)NC(=O)COc1ccc2ccccc2c1)C(C)C)[C@@H](C)O ({Acetyl(2-naphthyloxy)}-KVGT[X1]G-OEt)
6000 µM | 6 min | H-NMWQKVGTPL-OH
